This note sets out measurements from ChEMBL document CHEMBL1158569, “Structure-activity relationships in a novel series of 7-substituted-aryl quinolines and 5-substituted-aryl benzothiazoles at the metabotropic glutamate receptor subtype 5” (Bioorg Med Chem, 2010).

One may read the inhibition as the drop in the measured response relative to a control, in per cent. Broadly, the Ki is a measure of affinity in units of concentration, obtained from inhibition or displacement. The IC50 is the midpoint of a concentration-inhibition curve.

For assay [1], the target named is Metabotropic glutamate receptor 5 (Rattus norvegicus) (UniProt P31424). Conditions: HEK293-A, 0.0001 to 100 uM.
Assay [2] addresses T1, Metabotropic glutamate receptor 5 (Rattus norvegicus, UniProt P31424). Briefly: Displacement of [3HMPEP from rat cloned mGluR5 expressed in HEK293T cells by scintillation counting. Type of assay: cell-based, HEK-293T. Summed up: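 Radioligand displacement with [3H]MPEP, run through the NIMH Psychoactive Drug Screening Program. Receptor source was rat brain membranes or HEK293-T cells transfected with cloned rat mGluR5 cDNA. Ki reported as ±SEM.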

For assay [3], the target named is T1, Metabotropic glutamate receptor 5. Briefly: Antagonist activity at rat mGluR5 expressed in HEK293A cells assessed as inhibition of glutamate-induced calcium flux preincubated for 140 secs before glutamate challenge by calcium fluorescence assay. It counts as functional, cell-based, HEK293-A. In outline:
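Functional read-out was receptor-induced intracellular calcium release, detected by calcium fluorescence. A kinetic imaging plate reader recorded calcium levels simultaneously in every well of 384-well plates. IC50 reported as ±SEM.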

The target in assay [4] is Metabotropic glutamate receptor 4 (Homo sapiens) (UniProt Q14833). Briefly: Inhibition of mGluR4 expressed in CHO cells at 10 uM. Type of assay: cell-based.
Sequence of Metabotropic glutamate receptor 4 (Homo sapiens) (Q14833 whole entry): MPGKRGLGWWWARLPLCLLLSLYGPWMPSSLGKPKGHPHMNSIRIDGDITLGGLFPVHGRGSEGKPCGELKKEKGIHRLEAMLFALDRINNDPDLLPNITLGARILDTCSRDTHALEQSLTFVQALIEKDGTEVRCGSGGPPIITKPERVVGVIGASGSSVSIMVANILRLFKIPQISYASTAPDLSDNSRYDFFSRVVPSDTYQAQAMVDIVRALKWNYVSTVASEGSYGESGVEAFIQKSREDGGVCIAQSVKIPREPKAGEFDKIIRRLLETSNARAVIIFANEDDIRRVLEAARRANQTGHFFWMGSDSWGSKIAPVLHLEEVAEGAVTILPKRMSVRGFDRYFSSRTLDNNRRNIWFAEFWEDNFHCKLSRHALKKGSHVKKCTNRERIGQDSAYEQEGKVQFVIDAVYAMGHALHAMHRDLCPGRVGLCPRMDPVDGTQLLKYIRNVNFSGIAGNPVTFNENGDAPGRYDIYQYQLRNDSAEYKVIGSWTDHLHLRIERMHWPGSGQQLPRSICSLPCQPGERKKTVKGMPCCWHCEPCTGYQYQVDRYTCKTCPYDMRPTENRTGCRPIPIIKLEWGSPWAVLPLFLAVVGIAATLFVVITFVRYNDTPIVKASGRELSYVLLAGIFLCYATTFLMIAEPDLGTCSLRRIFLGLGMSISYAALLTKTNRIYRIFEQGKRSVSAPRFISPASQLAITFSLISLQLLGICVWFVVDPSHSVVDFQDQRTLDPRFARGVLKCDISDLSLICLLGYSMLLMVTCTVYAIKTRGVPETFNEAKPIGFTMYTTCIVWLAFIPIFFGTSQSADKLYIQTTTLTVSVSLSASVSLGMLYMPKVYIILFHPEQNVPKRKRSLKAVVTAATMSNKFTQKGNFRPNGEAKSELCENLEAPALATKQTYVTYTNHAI
In assay [5] the target is Glutamate NMDA receptor (Rattus norvegicus) (UniProt P35439+Q00959+Q00960+Q00961+Q62645+Q8VHN2+Q9R1M7). Briefly: Displacement of [3H]MK801 from NMDA receptor in rat brain homogenate at 10 uM by scintillation counting. Type of assay: tissue-based. (Loss of bound radioactivity is the signal in a displacement assay; it reports binding, not function.)
Assay [6] has as its target Metabotropic glutamate receptor 8 (Homo sapiens) (UniProt O00222). Description: Inhibition of mGluR8 expressed in CHO cells at 10 uM. It counts as cell-based.
For assay [7], the target named is Metabotropic glutamate receptor 1 (Homo sapiens) (UniProt Q13255). Description: Inhibition of mGluR1 expressed in CHO cells at 10 uM. Type of assay: cell-based.
Sequence of Metabotropic glutamate receptor 1 (Homo sapiens) (Q13255 19-1194 limits assumed): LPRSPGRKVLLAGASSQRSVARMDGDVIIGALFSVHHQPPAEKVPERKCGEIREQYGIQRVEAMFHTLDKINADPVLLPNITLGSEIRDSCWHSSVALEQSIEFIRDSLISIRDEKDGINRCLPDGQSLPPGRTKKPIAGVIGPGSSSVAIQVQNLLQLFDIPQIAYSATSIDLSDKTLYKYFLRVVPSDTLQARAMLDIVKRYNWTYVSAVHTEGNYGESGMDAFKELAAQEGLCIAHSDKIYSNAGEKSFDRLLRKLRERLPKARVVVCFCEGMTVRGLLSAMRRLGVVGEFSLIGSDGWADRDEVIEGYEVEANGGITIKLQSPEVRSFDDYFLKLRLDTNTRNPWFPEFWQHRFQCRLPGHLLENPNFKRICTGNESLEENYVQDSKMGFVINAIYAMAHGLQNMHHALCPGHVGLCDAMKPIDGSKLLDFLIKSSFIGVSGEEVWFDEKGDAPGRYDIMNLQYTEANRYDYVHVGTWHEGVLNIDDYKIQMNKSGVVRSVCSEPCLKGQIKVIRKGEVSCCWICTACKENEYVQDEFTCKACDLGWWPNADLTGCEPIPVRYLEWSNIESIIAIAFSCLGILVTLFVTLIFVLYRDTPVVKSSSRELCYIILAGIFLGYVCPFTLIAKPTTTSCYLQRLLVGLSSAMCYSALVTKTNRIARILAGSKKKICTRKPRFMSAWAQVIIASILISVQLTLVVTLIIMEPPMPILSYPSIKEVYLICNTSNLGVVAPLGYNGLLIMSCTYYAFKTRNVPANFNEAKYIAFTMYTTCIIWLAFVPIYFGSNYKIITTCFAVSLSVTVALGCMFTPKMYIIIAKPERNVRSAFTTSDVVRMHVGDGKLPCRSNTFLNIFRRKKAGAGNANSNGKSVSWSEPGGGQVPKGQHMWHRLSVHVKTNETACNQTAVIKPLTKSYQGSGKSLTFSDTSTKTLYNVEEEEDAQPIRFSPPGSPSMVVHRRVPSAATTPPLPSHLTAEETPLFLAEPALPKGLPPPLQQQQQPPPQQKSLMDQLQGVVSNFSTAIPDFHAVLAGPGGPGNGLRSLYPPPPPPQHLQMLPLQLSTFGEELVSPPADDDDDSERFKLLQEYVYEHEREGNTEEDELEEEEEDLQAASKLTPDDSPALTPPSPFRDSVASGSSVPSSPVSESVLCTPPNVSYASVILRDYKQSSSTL
For assay [8], the target named is Metabotropic glutamate receptor 6 (Homo sapiens) (UniProt O15303). Description: Inhibition of mGluR6 expressed in CHO cells at 10 uM. Type of assay: cell-based.
Sequence of Metabotropic glutamate receptor 6 (Homo sapiens) (O15303 whole entry): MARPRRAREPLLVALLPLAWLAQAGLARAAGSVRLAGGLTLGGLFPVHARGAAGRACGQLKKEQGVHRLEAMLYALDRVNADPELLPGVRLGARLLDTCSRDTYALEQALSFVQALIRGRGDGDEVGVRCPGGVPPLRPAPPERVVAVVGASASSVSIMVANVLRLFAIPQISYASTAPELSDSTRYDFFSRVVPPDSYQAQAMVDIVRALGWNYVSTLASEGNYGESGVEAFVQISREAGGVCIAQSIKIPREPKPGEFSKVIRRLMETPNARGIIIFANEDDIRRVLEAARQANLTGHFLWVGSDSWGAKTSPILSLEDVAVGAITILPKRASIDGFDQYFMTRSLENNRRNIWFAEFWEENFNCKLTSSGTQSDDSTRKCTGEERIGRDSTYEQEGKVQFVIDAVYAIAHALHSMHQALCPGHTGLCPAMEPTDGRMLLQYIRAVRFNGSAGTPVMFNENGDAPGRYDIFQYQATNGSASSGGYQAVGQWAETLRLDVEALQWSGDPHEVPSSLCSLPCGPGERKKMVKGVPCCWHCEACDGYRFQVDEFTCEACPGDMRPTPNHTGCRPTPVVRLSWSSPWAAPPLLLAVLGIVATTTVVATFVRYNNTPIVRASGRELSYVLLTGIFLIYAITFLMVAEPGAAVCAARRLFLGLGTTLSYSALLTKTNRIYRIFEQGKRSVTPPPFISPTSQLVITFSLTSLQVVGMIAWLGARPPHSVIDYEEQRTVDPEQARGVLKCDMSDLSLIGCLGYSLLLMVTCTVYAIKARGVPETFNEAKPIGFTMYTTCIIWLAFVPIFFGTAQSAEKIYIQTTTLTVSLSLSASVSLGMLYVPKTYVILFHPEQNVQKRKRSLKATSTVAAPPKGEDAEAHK
In assay [9] the target is Metabotropic glutamate receptor 2 (Homo sapiens) (UniProt Q14416). Description: Inhibition of mGluR2 expressed in CHO cells at 10 uM. It counts as cell-based.
Sequence of Metabotropic glutamate receptor 2 (Homo sapiens) (Q14416 19-872 limits assumed): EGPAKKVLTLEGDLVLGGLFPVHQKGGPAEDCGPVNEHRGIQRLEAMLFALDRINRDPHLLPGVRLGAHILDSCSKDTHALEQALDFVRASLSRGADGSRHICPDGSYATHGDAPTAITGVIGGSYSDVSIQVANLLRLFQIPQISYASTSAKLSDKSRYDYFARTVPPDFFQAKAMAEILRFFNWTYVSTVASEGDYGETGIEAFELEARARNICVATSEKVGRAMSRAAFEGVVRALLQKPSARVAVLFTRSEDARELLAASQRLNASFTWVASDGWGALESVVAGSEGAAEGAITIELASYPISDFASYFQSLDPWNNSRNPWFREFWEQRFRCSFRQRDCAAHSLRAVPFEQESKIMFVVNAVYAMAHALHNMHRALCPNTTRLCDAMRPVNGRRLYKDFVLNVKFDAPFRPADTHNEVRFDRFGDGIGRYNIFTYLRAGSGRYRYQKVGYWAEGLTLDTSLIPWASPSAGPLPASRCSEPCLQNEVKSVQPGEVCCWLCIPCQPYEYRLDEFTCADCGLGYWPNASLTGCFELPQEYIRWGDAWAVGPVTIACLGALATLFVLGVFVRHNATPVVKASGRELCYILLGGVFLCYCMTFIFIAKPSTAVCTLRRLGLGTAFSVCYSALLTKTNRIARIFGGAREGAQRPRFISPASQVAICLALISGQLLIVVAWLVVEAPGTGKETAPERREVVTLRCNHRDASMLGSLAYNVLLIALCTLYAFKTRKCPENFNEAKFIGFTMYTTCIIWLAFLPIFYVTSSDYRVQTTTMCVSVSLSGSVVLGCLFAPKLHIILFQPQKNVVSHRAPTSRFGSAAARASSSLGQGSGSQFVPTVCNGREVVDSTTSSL

Calls of active or inactive are those of the source. The calls are words filed in the database; no cut-off is given here.

Sequence of Metabotropic glutamate receptor 8 (Homo sapiens) (O00222 whole entry): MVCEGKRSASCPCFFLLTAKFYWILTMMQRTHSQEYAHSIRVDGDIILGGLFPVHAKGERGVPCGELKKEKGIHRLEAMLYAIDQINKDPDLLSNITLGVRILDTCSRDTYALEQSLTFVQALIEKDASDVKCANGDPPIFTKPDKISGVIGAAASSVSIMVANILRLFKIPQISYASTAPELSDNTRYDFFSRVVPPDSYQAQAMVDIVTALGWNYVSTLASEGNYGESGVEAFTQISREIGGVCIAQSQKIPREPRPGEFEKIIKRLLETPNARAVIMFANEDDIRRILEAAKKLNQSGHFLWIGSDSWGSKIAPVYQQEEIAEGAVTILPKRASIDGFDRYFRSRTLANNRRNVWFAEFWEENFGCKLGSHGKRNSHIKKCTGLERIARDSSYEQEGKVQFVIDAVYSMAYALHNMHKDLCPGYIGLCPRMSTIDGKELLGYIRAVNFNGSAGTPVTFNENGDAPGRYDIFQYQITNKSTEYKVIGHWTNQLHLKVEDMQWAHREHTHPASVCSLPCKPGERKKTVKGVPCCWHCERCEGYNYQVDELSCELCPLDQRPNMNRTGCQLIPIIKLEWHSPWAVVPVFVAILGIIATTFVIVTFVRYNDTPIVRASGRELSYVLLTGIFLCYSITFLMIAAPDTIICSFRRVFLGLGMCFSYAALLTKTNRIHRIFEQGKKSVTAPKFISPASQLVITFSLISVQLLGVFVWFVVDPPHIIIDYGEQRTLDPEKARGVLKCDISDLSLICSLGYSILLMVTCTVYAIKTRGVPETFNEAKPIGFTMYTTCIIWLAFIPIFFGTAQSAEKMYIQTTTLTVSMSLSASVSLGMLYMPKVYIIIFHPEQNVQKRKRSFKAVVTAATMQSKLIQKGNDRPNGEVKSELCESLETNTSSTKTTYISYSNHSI

Take `Cc1ccc2ccc(-c3cnc(Cl)c(C#N)c3)cc2n1`: the inhibition was 50% in [1]; below 50% in assay [4]; below 50% in assay [6]; below 50% in [7]; below 50% in [8]; below 50% in [9]. In assay [2], this molecule displayed a Ki above 10000 nM. Moreover, the IC50 in assay [3] came to 3310 nM. In [5], the result was inactive.
Consider `Cc1nc(C#Cc2cccnc2)cs1`, for which the inhibition in assay [4], in assay [6], in assay [7], in assay [8] and in [9] was below 50% in each case. Also, the result in assay [5] was inactive.
For the molecule `Cc1ccc2ccc(-c3ccc(-c4ccc(F)cc4)c(C#N)c3)cc2n1`, in assay [2], the Ki turned out to be 64 nM. Also, the 50% inhibitory concentration (IC50) in assay [3] amounted to 692 nM. Besides, the inhibition in assay [4], in assay [6], in [7], in assay [8] and in [9] was below 50% throughout. Moreover, in assay [5], the result was inactive.
`Cc1ccc2ccc(-c3ccc(Cl)cc3C#N)cc2n1`: in assay [2], the affinity, expressed as Ki, was 4720 nM. Moreover, in assay [3], the IC50 came to 9150 nM. For the same molecule, the inhibition in assay [4], in assay [6], in [7], in assay [8] and in assay [9] was below 50% throughout. In addition, in [5], the result was inactive.
For the molecule `Cc1ccc2ccc(-c3ccc(-c4ccccc4)c(C#N)c3)cc2n1`, the Ki in [2] is 97 nM. Further, in assay [3], the IC50 was 1250 nM. Besides, the inhibition in [4], in assay [6], in assay [7], in assay [8] and in [9] was below 50% throughout. Besides, the result in [5] was inactive.
`Cc1nc2cc(-c3ccc(OCc4ccccc4)c(C#N)c3)ccc2s1` registered a Ki in assay [2] of 7130 nM. The IC50 in assay [3] is above 10000 nM. The inhibition in [4], in assay [6], in assay [7], in assay [8] and in assay [9] was below 50% each time. For the same molecule, the result in [5] was inactive.
In turn, `Cc1cccc(C#Cc2cncc(C#N)c2)n1` showed a Ki in assay [2] of 1.5 nM. For the same molecule, in [3], the concentration for half-maximal inhibition (IC50) came out at 13 nM. Also, the inhibition in [4], in assay [6], in [7], in assay [8] and in [9] was below 50% throughout. Moreover, the outcome in [5] was inactive.
In assay [2], `COCOc1ccc(-c2ccc3ccc(C)nc3c2)cc1C#N` had a Ki of 596 nM. Further, the IC50 in assay [3] was 294 nM. The inhibition in assay [4], in [6], in assay [7], in assay [8] and in [9] was below 50% in each case. In assay [5], the outcome was inactive.
Turning to `Cc1ccc2ccc(-c3ccc(-c4cccnc4)c(C#N)c3)cc2n1`, affinity in [2] was put at a Ki of 730 nM. Also, the IC50 in assay [3] was 1340 nM. Besides, the inhibition in assay [4], in [6], in assay [7], in [8] and in assay [9] was below 50% in each case. In assay [5], the outcome was inactive.
Take `Cc1ccc2ccc(-c3ccc(O)c(C#N)c3)cc2n1`: the Ki in assay [2] was above 10000 nM. Further, in assay [3], the IC50 was above 10000 nM. The inhibition in assay [4], in assay [6], in assay [7], in [8] and in assay [9] was below 50% each time. Further, the result in assay [5] was inactive.
On to `Cc1ccc2ccc(-c3cnc(-c4ccccc4)c(C#N)c3)cc2n1`, for which, in assay [2], affinity was put at a Ki of 97 nM. Moreover, the IC50 in [3] is 81 nM. Moreover, the inhibition in [4], in assay [6], in assay [7], in assay [8] and in assay [9] was below 50% throughout. The outcome in [5] was inactive.
For the molecule `Cc1nc2cc(-c3ccc(OS(=O)(=O)C(F)(F)F)c(C#N)c3)ccc2s1`, the Ki in [2] came to 862 nM. Further, the IC50 in assay [3] came to 7840 nM. The inhibition in assay [4], in [6], in assay [7], in assay [8] and in assay [9] was below 50% in each case. In assay [5], the outcome was inactive.
As for `Cc1nc2cc(-c3cccc(C#N)c3)ccc2s1`, the inhibition in assay [4], in assay [6], in assay [7], in [8] and in assay [9] was below 50% in each case. Also, the outcome in assay [5] was inactive.
Molecule `Cc1nc2cc(-c3ccc(-c4ccc(F)cc4)c(C#N)c3)ccc2s1` registered a Ki in assay [2] of 4680 nM. In assay [3], the IC50 is above 10000 nM. Besides, the inhibition in assay [4], in assay [6], in assay [7], in [8] and in assay [9] was below 50% throughout. The result in [5] was inactive.
As for `Cc1ccc2ccc(-c3ccc(OCc4ccccc4)c(C#N)c3)cc2n1`, the affinity in assay [2] corresponds to a Ki of 1040 nM. In addition, the IC50 in assay [3] was above 10000 nM. Also, the inhibition in assay [4], in assay [6], in [7], in assay [8] and in [9] was below 50% each time. In addition, the result in assay [5] was inactive.
